# Test results reported in publication PMC4869561 (Inflammatory Bowel Diseases, 2016).
# Entries after “also recorded” stand apart in the source; their conditions may differ. Read-outs that look alike come from different tables or passages of the source.
# Tests used:
# [1] = test system: rheumatoid arthritis patients; conditions: phase III trial; cited from earlier work
# [2] = test system: mouse acetic acid-induced colitis; conditions: mouse acetic acid-induced colitis model; cited from earlier work
# [3] = test system: patients with UC; conditions: oral, clinical trial; cited from earlier work
# [4] = test system: anti-CD3/anti-CD28-stimulated PBMCs; assay: CD3/CD28 stimulation of PBMCs, IL-2 and IFN-γ release; type: cell-based, human; conditions: for efficacy of inhibition of IFN-γ release / efficacy of inhibition of IL-2 release: anti-CD3/anti-CD28-stimulated PBMCs
# [5] = test system: myofibroblasts isolated from inflamed UC mucosa; assay: TNF-α-stimulated IL-6 and IL-8 release by UC myofibroblasts; type: cell-based, human; conditions: for maximum inhibition (efficacy) of IL-6 release / maximum inhibition (efficacy) of IL-8 release: UC myofibroblasts, TNF-α-stimulated, 0.01-10 μg/mL; for IC50: 24 h
# Method in brief: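 Myofibroblasts grown from explants of inflamed resected UC mucosa in DMEM with 20% FBS and antibiotics, passaged with trypsin-EDTA and used at passage ≥4. Seeded at 5 × 10^4/well and cultured overnight. Stimulated with TNF-α 20 ng/mL plus DMSO 0.5% v/v or test compound (0.000001–1 or 0.01–10 μg/mL). After 24 h, IL-6 and IL-8 measured by ELISA as percent inhibition versus TNF-α + DMSO; at least 3 independent experiments.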
# [6] = test system: HT29 cells; assay: IL-1β-stimulated IL-8 production by HT29 cells; type: cell-based, human; conditions: for maximum inhibition of IL-8 secretion, compound alone: IL-1β-stimulated HT29, 0.1-1000 ng/mL, maximum at 1000 ng/mL; for inhibitory effect on IL-8 secretion at 100 ng/mL: IL-1β-stimulated HT29, compound alone
# [7] = test system: LPS-stimulated PBMCs; assay: LPS stimulation of PBMCs, IL-8 release; type: cell-based, human; conditions: for inhibition: Homo sapiens, PBMC, read-out: maximum inhibition of IL-8 release
# Method in brief: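 Healthy-donor PBMCs (Lymphoprep) at 1 × 10^6 cells/mL in RPMI 1640 with 10% heat-inactivated FBS and 25 mM HEPES. Preincubated 2 h at 37°C, 5% CO2 with test compound 0.1–1000 ng/mL or DMSO 0.5% v/v. LPS 1 ng/mL then added for 24 h. Supernatant IL-8 measured by ELISA. At least 3 independent experiments.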
# [8] = test system: LPS-stimulated primary human macrophages; assay: LPS activation of monocyte-derived macrophages, IL-8 and TNF-α release; type: cell-based; conditions: for inhibition of IL-8 release / inhibition of TNF-α release: LPS-stimulated macrophages, up to maximum tested 250 ng/mL; for inhibition: Homo sapiens, Macrophage
# Method in brief: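 CD14+ cells taken from human PBMCs by magnetic positive selection. Differentiated 12–14 days in RPMI with 10% FBS and GM-CSF 100 ng/mL. Plated at 2 × 10^5 cells/mL and equilibrated for 2 h. Pretreated 2 h with test compound or DMSO 0.5% v/v, then stimulated with LPS 10 ng/mL for 24 h. Supernatant IL-8 and TNF-α measured by ELISA.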
# [9] = Propidium iodide flow cytometry cell viability assay; type: cell-based; conditions: concentrations tested in the cellular assays, data not shown
# [10] = test system: inflamed colonic biopsies from patients with UC; assay: Organ culture of inflamed colonic UC biopsies, cytokine release; type: cell-based, human; conditions: 24 h; for inhibition at 1 µg/mL: Homo sapiens
# Method in brief: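 Inflamed colonic UC biopsies cultured one per well in serum-free HL-1 medium with penicillin/streptomycin at 37°C, 5% CO2. Treated with DMSO 0.5% v/v, test compounds at 1 μg/mL, the three selective inhibitors combined, or one compound at 0.001–1 μg/mL. After 24 h, supernatant IL-1β, IL-6 and IL-8 measured by ELISA. Results given as mean percent inhibition versus DMSO; at least 3 independent experiments.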
# [11] = test system: patients with active Crohn's disease; conditions: cited from earlier work
# [12] = Homo sapiens, read-out: IL-6 (IC50 Value)
# [13] = Homo sapiens, read-out: IL-8 (IC50 Value)
# [14] = read-out: inhibition of IL-1β release
# [15] = read-out: inhibition of IL-6 release
# [16] = read-out: inhibition of IL-8 release
# [17] = read-out: inhibition of TNF-α release
Structure (SMILES),efficacy of inhibition of IFN-γ release [4],efficacy of inhibition of IL-2 release [4],maximum inhibition (efficacy) of IL-6 release [5],maximum inhibition (efficacy) of IL-8 release [5],"maximum inhibition of IL-8 secretion, compound alone [6]",inhibitory effect on IL-8 secretion at 100 ng/mL [6],inhibition of IL-8 release [8],inhibition of TNF-α release [8],"IC50 [5, 12] [µg/mL]","IC50 [5, 13] [µg/mL]",inhibition [7] [%],"inhibition at 1 µg/mL [10, 14] [%]","inhibition at 1 µg/mL [10, 15] [%]","inhibition at 1 µg/mL [10, 16] [%]","inhibition [8, 16] [%]","inhibition [8, 17] [%]",other results
COc1cc(Nc2ncc(F)c(Nc3ccc4c(n3)N(COP(=O)(O)O)C(=O)C(C)(C)O4)n2)cc(OC)c1OC [fostamatinib],–,–,–,–,–,–,–,–,–,–,–,–,–,–,–,–,efficacy in rheumatoid arthritis [1]: limited efficacy; mucosal damage [2]: decrease mucosal damage
C[C@@H]1CCN(C(=O)CC#N)C[C@@H]1N(C)c1ncnc2[nH]ccc12 [tofacitinib],–,–,–,–,–,–,–,–,–,–,–,–,–,–,–,–,efficacy in UC [3]: effective
COc1ccc(-c2cc3nccn3c(Nc3ncccc3C(N)=O)n2)cc1OC [BAY-61-3606],maximal efficacy,weaker inhibition,over 90%,over 90%,17%,Neither dasatinib nor BAY-61-3606 had any significant inhibitory effect,less than 50%,less than 50%,–,–,–,–,–,–,–,–,"efficacy of inhibition of IFN-γ release ([4]; listed as BAY61-3606): weaker inhibition; potency weaker than TOP1210, IFN-γ release ([4]; ratio of IC50 values): 120 fold; potency weaker than TOP1210, IL-8 release ([7]; LPS-stimulated PBMCs, ratio of IC50 values): ~300 fold; maximum inhibition of IL-8 release ([7]; LPS-stimulated PBMCs, up to maximum tested 1 μg/mL): 83%"
"C#Cc1cc(Nc2nccc(Oc3ccc(NC(=O)Nc4cc(C(C)(C)C)nn4-c4ccc(C)cc4)c4ccccc34)n2)cc(C(=O)NCCOCCOCCOC)c1 [TOP1210, 3-((4-((4-(3-(3-(tert-butyl)-1-(p-tolyl)-1H-pyrazol-5-yl)ureido)naphthalen-1 yl)oxy)pyrimidin-2-yl)amino)-5-ethynyl-N-(2-(2-(2-methoxyethoxy)ethoxy)ethyl)benzamide]",maximal inhibition,–,–,–,maximal efficacy,–,maximal inhibition,maximal inhibition,0.0022,0.0021,100,80 to 90,80 to 90,80 to 90,–,–,"cell viability (propidium iodide, flow cytometry) [9]: not to effect cell viability; potency weaker than dasatinib, IL-2 release ([4]; ratio vs dasatinib): approximately 15 fold; potency weaker as inhibitor of IL-2 release compared with IFN-γ release ([4]; same compound, IL-2 vs IFN-γ): 18 fold"
Cc1nc(Nc2ncc(C(=O)Nc3c(C)cccc3Cl)s2)cc(N2CCN(CCO)CC2)n1 [Dasatinib],–,–,–,–,–,Neither dasatinib nor BAY-61-3606 had any significant inhibitory effect,–,–,> 1,> 1,< 50,–,–,–,< 50,87,"inhibition at 10 µg/mL ([5]; Homo sapiens, read-out: inhibition of IL-8 release): ~70%; inhibition of IL-1β release ([10]; inflamed UC biopsies, 1 μg/mL): did not have any significant effect; inhibition of IL-6 release ([10]; inflamed UC biopsies, 1 μg/mL): did not have any significant effect; inhibition of IL-8 release ([10]; inflamed UC biopsies, 1 μg/mL): did not have any significant effect"
Cc1ccc(-n2nc(C(C)(C)C)cc2NC(=O)Nc2ccc(OCCN3CCOCC3)c3ccccc23)cc1 [BIRB-796],inactive; also recorded: little-to-no effect,little-to-no effect,70%,70%,–,–,–,–,> 1,> 1,< 50,50 to 65,50 to 65,50 to 65,< 50,< 50,serum C-reactive protein ([11]; after 1 week): dose-dependent decrease; clinical efficacy endpoints compared to placebo ([11]; any time point): no clinical efficacy endpoints were reached
